Screening results as filed in PubChem.
FLuc act counter = FLuc activators, initial screening, artefact control for FLuc-dependent activation tests, biochemical, ATPlite luminescence. Luciferin 4-monooxygenase (Photinus pyralis), P08659. activation factor at 10 µM. 200,000 tested, under 10 active. AID 1027, 2008. ATPlite luciferase biochemical, 10 min; 0 = ATP-free wells, 1 = DMSO control;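 active means luciferase activation factor, scaled between plate controls, of at least 2 with compound at 10 µM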
Target sequence (P08659 whole entry, looked up): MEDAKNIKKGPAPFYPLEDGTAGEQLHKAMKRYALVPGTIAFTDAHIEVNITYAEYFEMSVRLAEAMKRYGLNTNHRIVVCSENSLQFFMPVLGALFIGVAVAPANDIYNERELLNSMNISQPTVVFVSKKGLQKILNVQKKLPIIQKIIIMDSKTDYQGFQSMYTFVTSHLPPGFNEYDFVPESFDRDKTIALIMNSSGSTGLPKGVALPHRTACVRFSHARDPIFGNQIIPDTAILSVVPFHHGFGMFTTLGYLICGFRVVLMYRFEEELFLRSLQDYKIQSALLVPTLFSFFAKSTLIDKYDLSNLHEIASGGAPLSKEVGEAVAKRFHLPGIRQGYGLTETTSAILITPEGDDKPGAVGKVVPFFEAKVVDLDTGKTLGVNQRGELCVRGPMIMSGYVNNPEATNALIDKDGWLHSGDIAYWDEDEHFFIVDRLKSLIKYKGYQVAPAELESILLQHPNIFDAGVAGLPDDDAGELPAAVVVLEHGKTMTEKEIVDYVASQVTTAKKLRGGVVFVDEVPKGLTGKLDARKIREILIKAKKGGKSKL
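Assay system: Luciferase/luciferin reagent mix; Medium: PBS as buffer for the ATP substrate; Dosing: test compounds dosed from 2 mM stocks in 100% DMSO; Times: 10 min, room temperature; Signal: luminescence from luciferase reaction; Read-out: luciferase activation; Controls: No-ATP low control, compound-free enzyme-plus-ATP high control.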
TRAIL sens C8 = viability loss with TRAIL in NB7+C8 cells, primary screen, TRAIL sensitizer project, cell-based, ATPlite luminescence; inhibition (viability loss, TRAIL sensitization), % at 10 µM; 360,000 compounds, 1% hits; AID 624354, 2012;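 active means compounds causing at least 50% loss of cell viability in the single-dose screen, relative to plate controls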
FLuc inhib CS = firefly luciferase enzyme inhibitors, primary screen, artefact control for luciferase-based inhibitor screens, biochemical, luminescence, ATPLite | Luciferin 4-monooxygenase (Photinus pyralis), P08659 | 10 min | inhibition, % at 10 µM | 200,000 compounds, 1.5% hits | AID 1006, 2008;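 active means inhibition above about 50% when tested at 10 µM, limit read from the data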
PPC-1+TRAIL kill = compounds killing PPC-1 cancer cells with TRAIL present, primary screen, TRAIL potentiator project, ATPLite luminescence, uHTS; PPC-1 cells + TRAIL, ATPLite viability luminescence; cell killing (% activity), % at 4 µM or 5 µM; 220,000 compounds, 0.41% hits; AID 1443, 2008;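 active means cell killing above 50% in the first pass at 4 µM, then a duplicate retest at 5 µM averaging 50% or more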;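 further: plate controls were cells with TRAIL plus DMSO for no effect and medium-only wells lacking cells for full effect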
Active calls of the source: *; nt = not tested or not shown. Only some compounds are listed: those with a hit (about 1.6% of all), similar ones and a draw of the others.

SMILES | FLuc act counter | TRAIL sens C8 | FLuc inhib CS | PPC-1+TRAIL kill
CNc1nnc(-c2ccc(OC)cc2)s1 | 0.4 | 9 | 63* | 40
COc1cc(OC)cc(C(=O)N2CCN(c3ccc(N4CCOCC4)nn3)CC2)c1 | nt | -6 | nt | nt
CCOC(=O)c1c(C)oc2c(F)c(F)c(F)c(F)c2c1=O | 1 | 94* | -5 | 21
CCc1cccc(OCC2Cn3c(nc4c3c(=O)[nH]c(=O)n4C)O2)c1 (configuration not stated) | nt | 12 | nt | nt
Cc1cc(=O)c(C(=O)Nc2cccc(C(=O)NC3CC3)c2)nn1-c1ccccc1 | nt | -6 | nt | nt
CCOC(=O)[C@]12CCC=C1N(Cc1ccco1)C(=O)[C@H](CC(=O)N1CCCCC1)C2 | nt | -6 | nt | nt
Cc1nc(/C(N)=N/OC(=O)c2ccccc2Cl)c(C(F)(F)F)o1 | nt | -19 | nt | 12
O=C(/C=C/Nc1ccccc1C(F)(F)F)c1ccco1 | 0.1 | 59* | 89* | nt
CCN(CC)S(=O)(=O)c1cccc(C(=O)OCC(=O)c2ccc3c(c2)OCCO3)c1 | 0.1 | -3 | 87* | 14
CCC(CC)CN1C(N(C)C)=NC[C@@H]1CC(C)C | nt | -3 | nt | nt
Nc1ncnc2c1ncn2C1CCCO1 (configuration not stated) | nt | -18 | nt | nt
O=C(O)c1ccc(-c2noc(-c3ccccc3F)n2)cc1 | nt | -3 | nt | nt
COc1ccc(Cl)cc1-c1nc(SCC(=O)NC2CCS(=O)(=O)C2)n[nH]1 (configuration not stated) | nt | -16 | nt | nt
Cc1ccc(N(C(=O)CNC(=O)c2ccco2)C(C(=O)NC2CCCCC2)c2ccncc2)cc1F (configuration not stated) | nt | 15 | nt | nt
CNC(=O)c1ccsc1NC(=O)c1ccc2c(c1)CCCC2 | 0.3 | 40 | 74* | 40
CS(=O)(=O)Nc1cccc(NC(=O)C2Cc3c(-c4ccco4)ccnc3O2)c1 (configuration not stated) | nt | 53* | nt | nt
COc1ccc(C=C2C(=O)c3ccccc3C2=O)cc1O | 0.4 | -2 | 62* | 26
Cc1cc(C)n2c(Nc3ccc4c(c3)OCCO4)c(CC(C)C)nc2n1 | nt | 4 | nt | nt
CCOc1ccc(N=C(C)C2=C(O)c3ccccc3C2=O)cc1 | nt | 30 | nt | 0
CCCCCCC(C)n1[nH]c(=O)cc1N (configuration not stated) | nt | 1 | nt | 5
C/C(=N\NC(=O)c1cc(-c2ccco2)nc2ccccc12)c1cccnc1 | 0.5 | 8 | 53* | 16
COc1cccc2c1CCc1c-2nc2ccccc2c1C(=O)O | nt | 68* | nt | nt
O=C(CN1C(=O)NC2(CCCC2)C1=O)Nc1nc(-c2ccccc2)cs1 | nt | -7 | nt | nt
O=C(N/N=C/c1ccc(F)cc1)c1cc(-c2ccco2)nc2ccccc12 | 0.5 | 50* | 48 | 6
O=C(O)c1cccc2c1C(=O)c1ccc(N3CCN(Cc4ccc5c(c4)OCO5)CC3)cc1S2(=O)=O | nt | 9 | nt | nt
SMILES | FLuc act counter | TRAIL sens C8 | FLuc inhib CS | PPC-1+TRAIL kill
CC(C)Nc1ncnc2c1cnn2-c1ccc(Cl)cc1 | 0.4 | 57* | 64* | 37
CC(=O)c1ccc(-c2nc3ccccc3n2C)o1 | 0.7 | 10 | 25 | -6
COc1ccc(C(=O)c2coc(-c3ccccc3C(=O)O)c2C(=O)O)cc1 | 1 | -20 | -3 | 7
Cc1cc(F)ccc1-c1cc(C(=O)NCc2cccc(C(F)(F)F)c2)[nH]n1 | nt | -1 | nt | nt
Cc1sc(N2CCN(S(=O)(=O)c3ccc4c(c3)NC(=O)CO4)CC2)nc1-c1ccccc1 | nt | 4 | nt | nt
COc1ccc(CN2C[C@]3(CO)O[C@@H](CO)C[C@@H]3S2(=O)=O)cc1 | nt | 5 | nt | nt
O=C(/C=C/c1ccnc2ccccc12)c1cccs1 | 0 | 31 | 96* | 26
COC(=O)c1ccc(CCc2cc(O)c(Br)cc2O)cc1 | nt | 49* | nt | nt
Cc1ccc(/C=C/C(=O)c2ccccc2O)cc1 | nt | 2 | nt | 1
CC(=O)N1CCc2cc(NC(=O)c3ccc(C)cc3)ccc21 | 0.3 | 41 | 73* | 37
COc1cc2c3c(c1OC)C(=O)CC3CCCC2 (configuration not stated) | nt | 4 | nt | nt
C(=N\Nc1nc2ccccc2[nH]1)/c1ccncc1 | 0.7 | 9 | 27 | 33
Cc1cc(OCC(=O)O/N=C(\N)c2ccccc2)ccc1Br | 1 | -7 | -2 | 19
CC(C)c1ccc(NC(=O)Nc2nc(C(N)CCc3ccccc3)cs2)cc1 (configuration not stated) | nt | 95* | nt | nt
Cc1ccccc1Nc1nc(N)nc(CN(C)c2ccccc2)n1 | 1 | -1 | -5 | 36
CCCCC(=O)Nc1ccccc1C(=O)OCC(=O)c1ccc2c(c1)OCCO2 | 0.3 | 10 | 66* | 25
O=C(Nc1ccc(N2CCCCC2)cc1)c1ccc([N+](=O)[O-])o1 | nt | 31 | nt | nt
COc1ccc(C(=O)c2c(C(F)(F)F)oc3c2C(=O)c2ccccc2C3=O)cc1 | 1 | 98* | 1 | 21
Cn1c(CCNC(=O)c2ccco2)nc2cc(NC(=O)c3ccco3)ccc21 | 0.8 | -1 | 18 | 11
O=C(Nc1ccc(N2CCN(Cc3ccccc3F)CC2)cc1)c1ccc([N+](=O)[O-])o1 | nt | 89* | nt | nt
CSCCC(NC(=O)c1ccco1)C(=O)NCc1ccc2c(c1)OCO2 (configuration not stated) | nt | 1 | nt | nt
Oc1c(N=Nc2ccc(F)cc2)ccc2ccccc12 | nt | 53* | nt | nt
Cc1nc(SCC(=O)O)c(C#N)c(C)c1CC(=O)c1ccccc1 | 1 | 32 | 1 | 12
O=C1C(=Cc2ccccn2)CCc2ccccc21 | nt | -1 | nt | nt
Cc1cc2ccccc2c(=O)n1CC(=O)NCCC1=CCCCC1 | 0.4 | -1 | 60* | 21
SMILES | FLuc act counter | TRAIL sens C8 | FLuc inhib CS | PPC-1+TRAIL kill
O=C(Nc1ccc(N2CCOCC2)cc1)c1cnccn1 | nt | 78* | nt | nt
COc1ccc(Oc2c(Cl)cnn(-c3ccc(C)cc3)c2=O)cc1 | 1.1 | 61* | -6 | 16
CC(=O)Nc1ccc(/C=N/Nc2nc3ccccc3[nH]2)cc1 | 0.6 | 75* | 40 | 12
Oc1[nH]c2ccccc2c1N=Nc1nc2ccccc2s1 | 0.5 | 34 | 54* | 19
Cc1c(C(=O)O)cnc2cc(-c3ccc(Cl)cc3)nn12 | 0.4 | 34 | 56* | 4
C/C(=N/OC(=O)c1ccc(C)cc1)c1cccs1 | 0 | 7 | 98* | 1
COC(=O)C1C(=O)c2c([nH]c(C(=O)OC3CCCC3)c2C)CC1C (configuration not stated) | 0.4 | 47 | 56* | 37
CCCn1nc(C(=O)Nc2cccc(S(=O)(=O)N(C)c3ccccc3)c2)c2ccccc2c1=O | nt | 24 | nt | nt
O=C(CCl)N(O)c1ccc(C=Cc2ccccc2)cc1 | nt | 51* | nt | nt
Cc1ccc(C)c(S(=O)(=O)Nc2ccc(C(N)=O)cc2)c1 | 1.1 | -1 | -5 | -1
O=C(Nc1cccc(Cl)c1)c1nc[nH]c1C(=O)NCCCNC(=O)c1[nH]cnc1C(=O)Nc1cccc(Cl)c1 | nt | 50* | nt | nt
O=C(CC(=O)c1cc(Cl)ccc1O)c1ccccc1 | 1 | 26 | -1 | 11
